Data taken from ChEMBL document CHEMBL1129622, “Synthesis of non-nucleoside analogs of toyocamycin, sangivamycin, and thiosangivamycin: the effect of certain 4- and 4,6-substituents on the antiviral activity of pyrrolo[2,3-d]pyrimidines” (J Med Chem, 1996).

Experiments:
KB = assay: Cytotoxicity (growth inhibition) against human epidermoid oral carcinoma KB cell line.; assay type: functional, cell-based
Summary of the method: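 KB cells grown in MEM(H) with 10% calf serum. Cytotoxicity measured by a staining method. IC50 from linear regression of percent inhibition against log drug concentration, average of two or more experiments.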

Human betaherpesvirus 5 [1] = assay: Antiviral activity against human cytomegalovirus (HCMV) in plaque reduction assay; assay type: functional, organism-based
Summary of the method: (§1)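 Plaque reduction in HFF monolayers (MEM(E), 10% FBS) infected with a 0.2 mL inoculum of ca. 100 PFU HCMV Towne strain. Compounds were dissolved in the overlay medium. IC50 from linear regression of percent inhibition against log concentration, average of two or more experiments. Ganciclovir positive control.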

Human alphaherpesvirus 1 [2] = assay: Antiviral activity against herpes simplex virus type 1 using ELISA; assay type: functional, organism-based
HFF = assay: Cytotoxicity produced in human foreskin fibroblasts (HFF) cells estimated by visual scoring of cells unaffected by virus infection.; assay type: ADME, cell-based
Summary of the method: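 Uninfected HFF cells in the HCMV plaque-reduction plates were examined at 35-fold magnification on the day of plaque staining. Drug-induced cytopathology was scored 0–4. IC50 from regression of percent inhibition against log concentration, average of two or more experiments.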

Human betaherpesvirus 5 [3] = assay: Antiviral activity against human cytomegalovirus by plaque reduction assay; assay type: functional, organism-based; summary of the method: as §1
[4] = Half life was determined; assay type: ADME
Human betaherpesvirus 5 [5] = assay: Antiviral activity against human cytomegalo virus using ELISA; assay type: functional, organism-based
Summary of the method: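 HCMV (Towne strain, plaque-purified isolate P0) measured by enzyme immunoassay in MRC-5 human embryonic lung cells grown in MEM(E) with 10% FBS. IC50 from linear regression of percent inhibition against log concentration, averaged over two or more experiments. Ganciclovir positive control.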

Human alphaherpesvirus 1 [6] = assay: Antiviral activity against herpes simplex virus using ELISA; assay type: functional, organism-based
Human alphaherpesvirus 1 [7] = assay: Inhibitory concentration against HSV-1; assay type: functional, organism-based

IC50 (Human betaherpesvirus 5 [3])	SMILES	IC50 (KB)	IC50 (HFF)	other results
–	CCCn1c(N)c(C#N)c2c(N)ncnc21	15 µM	100 µM	IC50 (Human betaherpesvirus 5 [1]): 0.5 µM; IC50 (Human alphaherpesvirus 1 [2]): 2.5 µM
> 100 µM	CCOCn1cc(C#N)c2c(OCC)ncnc21	–	–	–
> 100 µM	CCOCn1cc(C#N)c2c(S)ncnc21	–	–	–
> 100 µM	CCOCn1cc(C(=N)S)c2c(N(C)C)ncnc21	–	–	–
> 100 µM	CCOCn1cc(C#N)c2c(OC)ncnc21	–	–	–
> 100 µM	CCOCn1cc(C#N)c2c(N(C)C)ncnc21	–	–	–
> 100 µM	COCCOCn1cc(C(=N)S)c2c(N(C)C)ncnc21	–	–	T1/2 [4]: 150 h
–	Cc1cccc(Cn2c(N)c(C#N)c3c(N)ncnc32)c1	> 100 µM	100 µM	IC50 (Human betaherpesvirus 5 [1]): 32 µM; IC50 (Human alphaherpesvirus 1 [2]): > 100 µM
16 µM	CCOCn1c(N)c(C(=N)S)c2c(N)ncnc21	> 320 µM	> 100 µM	IC50 (Human betaherpesvirus 5 [5]): 45 µM; IC50 (Human alphaherpesvirus 1 [6]): 100 µM
> 100 µM	Nc1nc2c(ncn2COCCO)c(=O)[nH]1 [ACYCLOVIR]	> 100 µM	> 100 µM	–
> 100 µM	COCCOCn1cc(C#N)c2c(Cl)ncnc21	–	–	–
> 100 µM	COCCOCn1cc(C(=N)S)c2cncnc21	–	–	–
> 100 µM	COCCOCn1cc(C#N)c2c(OC)ncnc21	–	–	–
8.2 µM	COCCOCn1c(N)c(C#N)c2c(N)ncnc21	210 µM	> 100 µM	IC50 (Human betaherpesvirus 5 [5]): 9 µM; IC50 (Human alphaherpesvirus 1 [6]): > 100 µM
> 100 µM	COCCOCn1cc(C#N)c2c(S)ncnc21	–	–	–
–	COc1ccc(Cn2c(N)c(C#N)c3c(N)ncnc32)cc1	50 µM	100 µM	IC50 (Human betaherpesvirus 5 [1]): 9 µM; IC50 (Human alphaherpesvirus 1 [2]): 10 µM
> 100 µM	COCCOCn1cc(C#N)c2cncnc21	–	–	–
> 100 µM	CCOCn1cc(C#N)c2c(Cl)ncnc21	–	–	–
7.2 µM	CCOCn1c(N)c(C#N)c2c(N)ncnc21	138 µM	> 100 µM	IC50 (Human betaherpesvirus 5 [5]): 12 µM; IC50 (Human alphaherpesvirus 1 [6]): 68 µM
> 100 µM	CCNc1ncnc2c1c(C(=N)S)cn2COCC	–	–	–
–	Nc1nc2c(ncn2COC(CO)CO)c(=O)[nH]1 [GANCICLOVIR]	> 320 µM	> 100 µM	IC50 (Human betaherpesvirus 5 [5]): 2.2 µM
5 µM	COCCOCn1c(N)c(C(N)=S)c2c(N)ncnc21	> 320 µM	> 100 µM	IC50 (Human betaherpesvirus 5 [5]): 20 µM; IC50 (Human alphaherpesvirus 1 [6]): 100 µM
> 100 µM	CCOCn1cc(C(=N)S)c2c(O)ncnc21	–	–	–
> 100 µM	COCCOCn1cc(C#N)c2c(N(C)C)ncnc21	–	–	–
–	Cc1ccc(Cn2c(N)c(C#N)c3c(N)ncnc32)cc1	> 100 µM	32 µM	IC50 (Human betaherpesvirus 5 [1]): 0.3 µM; IC50 (Human alphaherpesvirus 1 [2]): 60 µM
> 100 µM	CCOCn1cc(C(=N)S)c2cncnc21	–	–	–
–	COCCOCn1cc(C#N)c2c(N)ncnc21	> 100 µM	> 100 µM	IC50 (Human alphaherpesvirus 1 [6]): > 100 µM
> 100 µM	CCNc1ncnc2c1c(C#N)cn2COCC	–	–	–

IC50 (Human betaherpesvirus 5 [3])	SMILES	IC50 (KB)	IC50 (HFF)	other results
> 100 µM	CCOc1ncnc2c1c(C#N)cn2COCCOC	–	–	–
20 µM	CCOCn1cc(C(=N)S)c2c(NC)ncnc21	–	–	–
> 100 µM	CCNc1ncnc2c1c(C#N)cn2COCCOC	–	–	–
–	CCOCn1cc(C(=N)S)c2c(N)ncnc21	60 µM	> 32 µM	–
> 100 µM	COCCOCn1c(N(C)C)c(C#N)c2c(N)ncnc21	> 100 µM	> 100 µM	IC50 (Human alphaherpesvirus 1 [6]): > 100 µM
> 100 µM	NC(=O)c1c(N)n(COCc2ccccc2)c2ncnc(N)c12	> 100 µM	> 100 µM	IC50 (Human betaherpesvirus 5 [5]): > 100 µM
> 100 µM	CCOCn1cc(C(=N)S)c2c(OC)ncnc21	–	–	–
> 100 µM	CCOCn1cc(C#N)c2cncnc21	–	–	–
> 100 µM	COCCOCn1cc(C(=N)S)c2c(O)ncnc21	–	–	–
> 100 µM	COCCOCn1c(Br)c(C#N)c2c(N)ncnc21	> 100 µM	> 100 µM	–
> 100 µM	N#Cc1c(Br)n(COCc2ccccc2)c2ncnc(N)c12	> 100 µM	> 100 µM	–
> 100 µM	CCOCn1cc(C(=N)S)c2c(OCC)ncnc21	–	–	–
> 100 µM	CCOCn1cc(C#N)c2c(O)ncnc21	–	–	–
> 100 µM	CCOCn1cc(C#N)c2c(N)ncnc21	> 100 µM	> 100 µM	–
> 100 µM	COCCOCn1cc(C(=N)S)c2c(S)ncnc21	–	–	–
2.8 µM	N#Cc1c(N)n(COCc2ccccc2)c2ncnc(N)c12	118 µM	> 100 µM	IC50 (Human betaherpesvirus 5 [5]): 9 µM; IC50 (Human alphaherpesvirus 1 [6]): 12.5 µM
–	N#Cc1c(N)n(Cc2ccccc2)c2ncnc(N)c12	34 µM	100 µM	IC50 (Human betaherpesvirus 5 [1]): 3.3 µM; IC50 (Human alphaherpesvirus 1 [2]): 10 µM
–	C=CCn1c(N)c(C#N)c2c(N)ncnc21	> 100 µM	100 µM	IC50 (Human betaherpesvirus 5 [1]): 1.9 µM; IC50 (Human alphaherpesvirus 1 [2]): 40 µM
> 100 µM	CCOCn1cc(C#N)c2c(NC)ncnc21	–	–	–
20 µM	CNc1ncnc2c1c(C(=N)S)cn2COCCOC	–	–	IC50 (Human alphaherpesvirus 1 [7]): 30 µM
> 100 µM	CNc1ncnc2c1c(C#N)cn2COCCOC	–	–	–
> 100 µM	COCCOCn1cc(C#N)c2c(O)ncnc21	–	–	–
> 100 µM	COCCOCn1cc(C(=N)S)c2c(OC)ncnc21	–	–	–
16 µM	NC(=S)c1c(N)n(COCc2ccccc2)c2ncnc(N)c12	225 µM	> 100 µM	IC50 (Human betaherpesvirus 5 [5]): 19 µM; IC50 (Human alphaherpesvirus 1 [6]): 60 µM
> 100 µM	CCNc1ncnc2c1c(C(=N)S)cn2COCCOC	–	–	–
> 100 µM	CCOCn1c(Br)c(C#N)c2c(N)ncnc21	> 100 µM	> 100 µM	–
> 100 µM	CNc1c(C#N)c2c(N)ncnc2n1COCCOC	> 100 µM	> 100 µM	IC50 (Human alphaherpesvirus 1 [6]): > 100 µM

SMILES	IC50 (Human betaherpesvirus 5 [3])	IC50 (KB)	IC50 (HFF)	other results
CCOCn1c(N)c(C(N)=O)c2c(N)ncnc21	> 100 µM	> 100 µM	> 100 µM	IC50 (Human betaherpesvirus 5 [5]): > 100 µM
COCCOCn1cc(C(N)=S)c2c(N)ncnc21	1.3 µM	–	> 100 µM	–
COCCOCn1c(N)c(C(N)=O)c2c(N)ncnc21	> 100 µM	> 100 µM	> 100 µM	IC50 (Human betaherpesvirus 5 [5]): > 100 µM
